Laboratory results published in ChEMBL document CHEMBL5042517, “Discovery, X-ray Crystallography, and Anti-inflammatory Activity of Bromodomain-containing Protein 4 (BRD4) BD1 Inhibitors Targeting a Distinct New Binding Site” (J Med Chem, 2022).
Converted amounts (≈) assume the structure as drawn. The source made the active and inactive calls. No cut-off for these calls is given here.

Columns and labels:
[1] = target: T1, Bromodomain-containing protein 2 (Homo sapiens, UniProt P25440); assay: Binding affinity BRD2 BD1 (unknown origin) incubated for 1 hr by TR-FRET assay
T1 sequence (P25440 whole entry): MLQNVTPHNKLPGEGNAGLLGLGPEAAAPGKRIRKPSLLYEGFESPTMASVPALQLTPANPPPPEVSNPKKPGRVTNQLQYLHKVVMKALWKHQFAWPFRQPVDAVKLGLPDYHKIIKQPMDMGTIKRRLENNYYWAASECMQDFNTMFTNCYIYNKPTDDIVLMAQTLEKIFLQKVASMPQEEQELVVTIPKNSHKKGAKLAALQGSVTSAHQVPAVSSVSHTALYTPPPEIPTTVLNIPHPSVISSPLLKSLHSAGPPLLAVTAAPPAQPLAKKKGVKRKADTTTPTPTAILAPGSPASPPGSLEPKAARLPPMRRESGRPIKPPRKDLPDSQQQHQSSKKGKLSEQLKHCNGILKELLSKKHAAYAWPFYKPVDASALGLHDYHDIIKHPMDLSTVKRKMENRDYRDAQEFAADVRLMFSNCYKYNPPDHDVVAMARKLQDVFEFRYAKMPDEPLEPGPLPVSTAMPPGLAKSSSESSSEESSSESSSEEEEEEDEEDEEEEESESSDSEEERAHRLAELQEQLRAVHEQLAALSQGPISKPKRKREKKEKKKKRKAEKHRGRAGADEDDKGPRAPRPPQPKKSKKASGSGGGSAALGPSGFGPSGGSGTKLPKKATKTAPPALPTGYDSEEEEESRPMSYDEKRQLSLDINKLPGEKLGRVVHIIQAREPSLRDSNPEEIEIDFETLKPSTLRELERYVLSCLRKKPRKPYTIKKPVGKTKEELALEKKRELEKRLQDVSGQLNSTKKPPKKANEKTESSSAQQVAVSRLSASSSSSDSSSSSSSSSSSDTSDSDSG
Summary of the method: (§1)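 Commercial TR-FRET kit with recombinant BRD2 bromodomain. Inhibitor at 0.01 nM–100 μM, 1 h at room temperature. Excitation 340 nm; 670/620 nm emission ratio read with 100 μs delay. IC50 from a four-parameter fit, mean of three runs.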

[2] = system: Mus musculus; assay: Antiinflammatory activity in C57BL/6 mouse model of poly(I:C)-induced acute airway inflammation assessed as decrease in RANTES level in BALF at 10 mg/kg, po administered 1 day prior to poly(I:C) stimulation; format: functional, organism-based
[3] = system: Mus musculus; assay: Antiinflammatory activity in C57BL/6 mouse model of poly(I:C)-induced acute airway inflammation assessed as decrease in CIG5 gene expression in lung tissue at 10 mg/kg, po administered 1 day prior to poly(I:C) stimulation; format: functional, organism-based
[4] = system: Bromodomain-containing protein 4 (Homo sapiens), O60885 [E151A]
[5] = system: Bromodomain-containing protein 4 (Homo sapiens), O60885 [E151A]; remark: listed apart in the source
[6] = target: T2, Bromodomain-containing protein 4 (Homo sapiens, UniProt O60885)
[7] = target: T2, Bromodomain-containing protein 4; remark: listed apart in the source
[8] = target: T1, Bromodomain-containing protein 2; assay: Binding affinity BRD2 BD2 (unknown origin) incubated for 1 hr by TR-FRET assay; summary of the method: as §1
[9] = Aqueous solubility of the compound after 24 hrs by HPLC analysis; format: physicochemical; conditions: buffer
Summary of the method: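 Compound suspended in water and shaken 24 h at 25 °C, then centrifuged and filtered. Supernatant analyzed by C18 reverse-phase HPLC with one-point calibration against solutions of known concentration.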

[10] = target: T2, Bromodomain-containing protein 4; remark: listed apart in the source
[11] = target: T2, Bromodomain-containing protein 4; remark: listed apart in the source
[12] = Half life in rat at 20 mg/kg, po; format: ADME, organism-based; conditions: in vivo
[13] = Volume of distribution at steady state in rat at 10 mg/kg, iv; format: ADME, organism-based; conditions: in vivo, read-out: Vdss
[14] = target: T2, Bromodomain-containing protein 4; assay: Binding affinity to wild type human BRD4 BD1 (42 to168 residues) expressed in bacterial competent cells assessed as increase in thermal stability by thermal shift assay
[15] = target: T2, Bromodomain-containing protein 4; remark: listed apart in the source
[16] = system: Bromodomain-containing protein 4 (Homo sapiens), O60885 [E151A]; remark: listed apart in the source
[17] = target: T2, Bromodomain-containing protein 4; remark: listed apart in the source
[18] = target: T2, Bromodomain-containing protein 4; remark: listed apart in the source
[19] = system: Bromodomain-containing protein 4 (Homo sapiens), O60885 [E151A]; remark: listed apart in the source
[20] = Volume of distribution at steady state in rat at 20 mg/kg, po; format: ADME, organism-based; conditions: in vivo

## O=C(Nc1ccc(C(F)(F)F)cc1)Nc1ccc(S(=O)(=O)N2CCC[C@H]2CN2CCOCC2)cc1
[1]
  IC50: 835 nM
[2]
  Activity: inactive
[3]
  Activity: inactive
[4]
  ΔTm: 0.5 °C
[5]
  ΔTm: 0.5 °C
[6]
  ΔTm: 15.7 °C
[7]
  ΔTm: 1.1 °C
[8]
  IC50: 1310 nM
[9]
  solubility: 3500 µg/mL (≈ 6.83 mM)
[10]
  ΔTm: 0.7 °C
[11]
  ΔTm: 0.7 °C
[12]
  half-life: 3.7 h
[13]
  Vd: 16 L/kg
[14]
  Activity: Dose-Dependent Effect
[15]
  ΔTm: 0.8 °C
[16]
  ΔTm: 0.9 °C
[17]
  ΔTm: 0.6 °C
[18]
  ΔTm: 0.6 °C
[19]
  ΔTm: 0.4 °C
[20]
  Vdss: 170 L/kg
